Positions count from the first letter of the chain named.
Tests used:
Details in all cases: stereoisomer not certain
[1] = target: T1, OR6K3 (Homo sapiens) (UniProt Q8NGY3)
T1 sequence (whole entry): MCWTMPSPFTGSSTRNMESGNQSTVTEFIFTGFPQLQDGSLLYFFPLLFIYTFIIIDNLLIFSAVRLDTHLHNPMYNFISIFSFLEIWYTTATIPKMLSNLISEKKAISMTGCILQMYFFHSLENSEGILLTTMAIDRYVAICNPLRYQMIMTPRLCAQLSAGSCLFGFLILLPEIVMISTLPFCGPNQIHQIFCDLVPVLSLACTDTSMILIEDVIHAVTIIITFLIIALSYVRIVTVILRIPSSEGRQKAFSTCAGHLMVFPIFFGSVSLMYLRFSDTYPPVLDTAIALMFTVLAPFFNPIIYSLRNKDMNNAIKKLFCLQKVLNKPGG
Procedure, shortened: (§1)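 Assay methods differ from source to source, frequently being transient luciferase assays in mammalian cell lines. For each receptor–molecule pair, the label responsive (active) applies when the original authors judged the measured signal statistically different from baseline, and non-responsive (inactive) applies otherwise.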

[2] = target: T2, OR6K6 (Homo sapiens) (UniProt Q8NGW6)
T2 sequence (whole entry): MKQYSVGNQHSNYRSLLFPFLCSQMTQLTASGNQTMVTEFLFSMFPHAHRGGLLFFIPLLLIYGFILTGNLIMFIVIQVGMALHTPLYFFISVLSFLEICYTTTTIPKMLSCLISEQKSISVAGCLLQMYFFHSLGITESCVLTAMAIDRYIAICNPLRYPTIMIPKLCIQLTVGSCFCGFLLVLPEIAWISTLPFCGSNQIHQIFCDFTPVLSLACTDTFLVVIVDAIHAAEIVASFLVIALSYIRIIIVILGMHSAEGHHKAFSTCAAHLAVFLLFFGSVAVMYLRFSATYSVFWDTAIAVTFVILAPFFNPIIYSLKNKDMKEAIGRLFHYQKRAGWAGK
Procedure, shortened: as §1

[3] = target: T3, OR6M1 (Homo sapiens) (UniProt Q8NGM8)
T3 sequence (whole entry): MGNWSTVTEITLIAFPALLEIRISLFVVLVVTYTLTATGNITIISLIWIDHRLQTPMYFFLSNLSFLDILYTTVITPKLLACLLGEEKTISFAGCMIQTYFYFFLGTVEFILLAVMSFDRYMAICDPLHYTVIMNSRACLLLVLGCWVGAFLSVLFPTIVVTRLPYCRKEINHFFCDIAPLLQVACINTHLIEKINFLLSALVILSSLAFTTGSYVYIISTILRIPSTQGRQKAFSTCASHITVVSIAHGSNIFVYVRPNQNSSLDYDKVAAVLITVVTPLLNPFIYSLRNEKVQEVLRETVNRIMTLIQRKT
Procedure, shortened: as §1

[4] = test system: T4, OR6M1 T276K
T4 sequence (whole entry): T3 sequence (whole entry) with T276K
Procedure, shortened: as §1

[5] = target: T5, OR6N1 (Homo sapiens) (UniProt Q8NGY5)
T5 sequence (whole entry): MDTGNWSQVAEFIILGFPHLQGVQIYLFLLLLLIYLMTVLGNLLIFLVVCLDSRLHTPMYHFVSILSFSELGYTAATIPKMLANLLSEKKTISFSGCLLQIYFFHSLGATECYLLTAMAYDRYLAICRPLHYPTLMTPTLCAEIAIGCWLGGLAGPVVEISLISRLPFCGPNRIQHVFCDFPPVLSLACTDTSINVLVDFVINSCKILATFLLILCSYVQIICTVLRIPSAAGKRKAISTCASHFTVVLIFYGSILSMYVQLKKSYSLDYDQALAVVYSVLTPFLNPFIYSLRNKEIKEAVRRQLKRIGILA
Procedure, shortened: as §1

[6] = target: T6, OR6N2 (Homo sapiens) (UniProt Q8NGY6)
T6 sequence (whole entry): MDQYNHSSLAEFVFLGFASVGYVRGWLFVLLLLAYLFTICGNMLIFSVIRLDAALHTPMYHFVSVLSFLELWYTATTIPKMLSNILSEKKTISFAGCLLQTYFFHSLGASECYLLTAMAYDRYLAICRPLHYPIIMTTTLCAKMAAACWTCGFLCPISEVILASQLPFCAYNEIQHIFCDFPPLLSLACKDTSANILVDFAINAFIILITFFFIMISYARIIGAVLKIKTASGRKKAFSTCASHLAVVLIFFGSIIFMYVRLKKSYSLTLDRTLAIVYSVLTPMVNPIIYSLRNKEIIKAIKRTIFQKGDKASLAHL
Procedure, shortened: as §1

[7] = target: T7, OR6P1 (Homo sapiens) (UniProt Q8NGX9)
T7 sequence (whole entry): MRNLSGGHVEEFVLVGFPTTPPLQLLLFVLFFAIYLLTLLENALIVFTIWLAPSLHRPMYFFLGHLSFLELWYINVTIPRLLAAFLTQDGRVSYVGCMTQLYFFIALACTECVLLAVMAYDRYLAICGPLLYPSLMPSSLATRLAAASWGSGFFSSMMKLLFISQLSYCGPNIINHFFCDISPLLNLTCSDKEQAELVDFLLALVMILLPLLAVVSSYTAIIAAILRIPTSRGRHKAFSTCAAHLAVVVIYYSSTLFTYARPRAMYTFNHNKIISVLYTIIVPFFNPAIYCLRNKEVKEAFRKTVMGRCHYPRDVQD
Procedure, shortened: as §1

[8] = target: T8, OR6Q1 (Homo sapiens) (UniProt Q8NGQ2)
T8 sequence (whole entry): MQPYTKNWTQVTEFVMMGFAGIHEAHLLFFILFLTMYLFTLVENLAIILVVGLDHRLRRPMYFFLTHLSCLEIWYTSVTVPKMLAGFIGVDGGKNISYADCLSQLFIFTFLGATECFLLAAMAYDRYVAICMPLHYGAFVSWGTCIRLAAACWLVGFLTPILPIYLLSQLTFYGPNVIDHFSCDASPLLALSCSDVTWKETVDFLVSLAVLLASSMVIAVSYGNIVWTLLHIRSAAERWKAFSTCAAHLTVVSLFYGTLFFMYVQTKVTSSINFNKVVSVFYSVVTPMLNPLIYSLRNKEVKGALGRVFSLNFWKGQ
Procedure, shortened: as §1

[9] = target: T9, OR6S1 (Homo sapiens) (UniProt Q8NH40)
T9 sequence (whole entry): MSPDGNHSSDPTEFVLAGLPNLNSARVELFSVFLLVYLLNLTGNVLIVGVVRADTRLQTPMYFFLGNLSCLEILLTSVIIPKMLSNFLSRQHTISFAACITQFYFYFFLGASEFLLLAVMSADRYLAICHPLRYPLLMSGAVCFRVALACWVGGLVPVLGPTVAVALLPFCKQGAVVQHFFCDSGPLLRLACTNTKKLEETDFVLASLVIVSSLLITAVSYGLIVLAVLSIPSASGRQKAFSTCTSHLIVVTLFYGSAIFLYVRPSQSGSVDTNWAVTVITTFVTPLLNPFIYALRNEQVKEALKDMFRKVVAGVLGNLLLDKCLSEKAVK
Procedure, shortened: as §1

[10] = test system: T10, OR6S1 T42I V156I
T10 sequence (whole entry): T9 sequence (whole entry) with T42I, V156I
Procedure, shortened: as §1

[11] = target: T11, OR6T1 (Homo sapiens) (UniProt Q8NGN1)
T11 sequence (whole entry): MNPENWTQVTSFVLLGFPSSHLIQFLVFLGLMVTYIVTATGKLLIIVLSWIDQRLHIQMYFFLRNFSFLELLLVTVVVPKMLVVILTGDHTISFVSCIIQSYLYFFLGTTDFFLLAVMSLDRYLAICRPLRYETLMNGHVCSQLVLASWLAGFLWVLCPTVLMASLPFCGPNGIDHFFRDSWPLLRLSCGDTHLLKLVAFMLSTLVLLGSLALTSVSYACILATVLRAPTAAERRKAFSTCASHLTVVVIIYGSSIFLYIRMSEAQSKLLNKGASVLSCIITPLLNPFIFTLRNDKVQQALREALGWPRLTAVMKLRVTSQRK
Procedure, shortened: as §1

[12] = test system: T12, OR6T1 N2D
T12 sequence (whole entry): T11 sequence (whole entry) with N2D
Procedure, shortened: as §1

[13] = target: T13, OR6V1 (Homo sapiens) (UniProt Q8N148)
T13 sequence (whole entry): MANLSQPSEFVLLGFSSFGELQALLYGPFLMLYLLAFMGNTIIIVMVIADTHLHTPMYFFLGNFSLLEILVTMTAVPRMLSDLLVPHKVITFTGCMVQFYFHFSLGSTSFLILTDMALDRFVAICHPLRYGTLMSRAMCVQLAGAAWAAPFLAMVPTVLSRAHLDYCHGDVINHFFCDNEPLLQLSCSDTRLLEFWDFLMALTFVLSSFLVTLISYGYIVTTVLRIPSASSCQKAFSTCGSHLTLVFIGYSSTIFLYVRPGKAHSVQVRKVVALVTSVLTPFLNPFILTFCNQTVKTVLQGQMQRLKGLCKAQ
Procedure, shortened: as §1

[14] = target: T14, OR6X1 (Homo sapiens) (UniProt Q8NH79)
T14 sequence (whole entry): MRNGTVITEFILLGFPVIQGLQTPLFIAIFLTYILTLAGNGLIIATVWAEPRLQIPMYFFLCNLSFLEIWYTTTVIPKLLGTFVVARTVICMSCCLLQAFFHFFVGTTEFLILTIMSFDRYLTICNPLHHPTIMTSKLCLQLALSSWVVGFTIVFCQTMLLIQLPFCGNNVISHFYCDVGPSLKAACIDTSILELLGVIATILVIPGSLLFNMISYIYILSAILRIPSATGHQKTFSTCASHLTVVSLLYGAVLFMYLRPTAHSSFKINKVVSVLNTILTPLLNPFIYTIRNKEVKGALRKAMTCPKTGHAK
Procedure, shortened: as §1

[15] = target: T15, OR6Y1 (Homo sapiens) (UniProt Q8NGX8)
T15 sequence (whole entry): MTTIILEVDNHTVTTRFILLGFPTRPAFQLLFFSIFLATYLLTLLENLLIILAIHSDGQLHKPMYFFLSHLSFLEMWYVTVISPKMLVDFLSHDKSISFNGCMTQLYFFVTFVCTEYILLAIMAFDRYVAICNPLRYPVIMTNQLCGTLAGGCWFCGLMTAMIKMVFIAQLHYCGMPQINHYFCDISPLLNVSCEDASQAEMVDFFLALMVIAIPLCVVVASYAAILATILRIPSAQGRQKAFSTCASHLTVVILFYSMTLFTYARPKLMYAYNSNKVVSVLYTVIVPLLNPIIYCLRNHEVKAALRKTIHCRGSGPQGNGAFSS
Procedure, shortened: as §1

[16] = target: T16, OR7A10 (Homo sapiens) (UniProt O76100)
T16 sequence (whole entry): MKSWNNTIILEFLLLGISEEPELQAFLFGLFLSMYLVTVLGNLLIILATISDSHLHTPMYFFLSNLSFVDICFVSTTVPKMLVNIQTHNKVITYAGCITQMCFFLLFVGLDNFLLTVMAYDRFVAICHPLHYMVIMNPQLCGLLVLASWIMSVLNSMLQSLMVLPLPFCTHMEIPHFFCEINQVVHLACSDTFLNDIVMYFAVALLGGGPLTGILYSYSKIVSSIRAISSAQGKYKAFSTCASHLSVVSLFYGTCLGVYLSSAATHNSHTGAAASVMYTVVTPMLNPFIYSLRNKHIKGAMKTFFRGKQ
Procedure, shortened: as §1

[17] = target: T17, OR7A17 (Homo sapiens) (UniProt O14581)
T17 sequence (whole entry): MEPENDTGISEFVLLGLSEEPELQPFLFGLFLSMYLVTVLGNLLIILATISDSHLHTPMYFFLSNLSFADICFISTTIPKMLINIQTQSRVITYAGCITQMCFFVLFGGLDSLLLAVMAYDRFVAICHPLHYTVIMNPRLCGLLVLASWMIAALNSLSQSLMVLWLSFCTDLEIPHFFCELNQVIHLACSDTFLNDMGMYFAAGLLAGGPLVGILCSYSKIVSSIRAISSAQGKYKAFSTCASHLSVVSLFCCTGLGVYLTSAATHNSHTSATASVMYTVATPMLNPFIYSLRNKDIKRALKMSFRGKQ
Procedure, shortened: as §1

[18] = target: T18, OR7A5 (Homo sapiens) (UniProt Q15622)
T18 sequence (whole entry): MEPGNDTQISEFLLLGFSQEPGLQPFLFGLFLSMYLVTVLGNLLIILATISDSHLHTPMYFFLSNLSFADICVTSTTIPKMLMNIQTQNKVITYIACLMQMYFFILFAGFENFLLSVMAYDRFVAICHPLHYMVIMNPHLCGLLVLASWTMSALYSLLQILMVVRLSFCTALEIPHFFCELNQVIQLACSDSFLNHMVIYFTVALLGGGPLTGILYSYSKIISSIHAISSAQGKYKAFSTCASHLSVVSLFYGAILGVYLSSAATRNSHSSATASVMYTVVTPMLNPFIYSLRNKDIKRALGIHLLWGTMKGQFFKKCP
Procedure, shortened: as §1

Measured: odorant receptor agonist call

CCCCCCC=CCCC=O
inactive: [1] | [2] | [3] | [4] | [5] | [6] | [7] | [8] | [9] | [10] | [11] | [12] | [13] | [14] | [15] | [16] | [17] | [18]
